≈ marks a conversion by molar mass, not a printed value. Calls of active or inactive are those of the source. The calls are words filed in the database; no cut-off is given here.
Assays:
[1] = Antiproliferative activity against human HCT116 cells after 72 hrs by MTT assay; type: functional, cell-based; conditions: HCT-116, 72 h
How it was run: (§1)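 Cells grown in RPMI 1640 with heat-inactivated 10% FBS, 1 mmol/L sodium pyruvate and 2 mmol/L L-glutamine at 37 °C, 5% CO2. Seeded at 3.5×10^4 cells/mL and left 24 h, then exposed to compound for 72 h; DMSO control at 0.5% final. Surviving cells measured by MTT, OD 492/620 nm. IC50 taken from triplicate experiments.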

[2] = Antiproliferative activity against human PC3 cells after 72 hrs by MTT assay; type: functional, cell-based; conditions: PC-3, 72 h; how it was run: as §1
[3] = Antiproliferative activity against human HepG2 cells after 72 hrs by MTT assay; type: functional, cell-based; conditions: HepG2, 72 h; how it was run: as §1
[4] = Antiproliferative activity against human SKOV3 cells after 72 hrs by MTT assay; type: functional, cell-based; conditions: SK-OV-3, 72 h; how it was run: as §1
Bos taurus [5] = species on record: Bos taurus; assay: Induction of bovine tubulin polymerization at 10 uM preincubated followed by GTP addition by spectrophotometric analysis
How it was run: (§2)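 Bovine brain tubulin rich in microtubule-associated protein, 2 mg/mL, in 80 mM PIPES pH 6.9, 2 mM MgCl2, 0.5 mM EGTA and 5% glycerol, incubated with test agent or DMSO in cuvettes. Polymerization started with 1 mM GTP at 37 °C and followed by absorbance at 340 nm.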

[6] = Antiproliferative activity against human K562 cells after 72 hrs by MTT assay; type: functional, cell-based; conditions: K562, 72 h; how it was run: as §1
[7] = Antiproliferative activity against human K562/A02 cells after 72 hrs by MTT assay; type: functional, cell-based; conditions: K562/A02, 72 h; how it was run: as §1
[8] = Antiproliferative activity against human KB cells after 72 hrs by MTT assay; type: functional, cell-based; how it was run: as §1
[9] = Antiproliferative activity against human KB/VCR cells after 72 hrs by MTT assay; type: functional, cell-based; how it was run: as §1
[10] = Antiproliferative activity against human MCF7 cells after 72 hrs by MTT assay; type: functional, cell-based; conditions: MCF7, 72 h; how it was run: as §1
[11] = Antiproliferative activity against human MCF7/ADR cells after 72 hrs by MTT assay; type: functional, cell-based; conditions: NCI/ADR-RES; how it was run: as §1
Bos taurus [12] = species on record: Bos taurus; assay: Inhibition of bovine tubulin assessed as induction of microtubule depolymerization at 1 uM preincubated with compound followed by GTP addition by spectrophotometric analysis; how it was run: as §2
A549 [13] = assay: Inhibition of alpha tubulin polymerization in human A549 cells at 200 nM by Hoechst 33258 staining based fluorescent microscopic analysis; type: cell-based
How it was run: (§3)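 A549 cells treated 24 h with agent (200 nM or 50 nM) or DMSO control. α-Tubulin stained with primary antibody and DyLight488 secondary antibody, nuclei with Hoechst 33258. Imaged by fluorescence microscopy.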

SW480 [14] = assay: Induction of apoptosis in human SW480 cells assessed as early apoptotic cells at 50 nM after 24 hrs by propidium iodide-staining based FACS analysis (reference value: 3.41 %); type: functional
How it was run: (§4)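 SW480 cells grown in 60 mm dishes to 70–80% confluence and treated 24 h, with DMSO as vehicle. All cells harvested, fixed in 70% alcohol and washed twice in cold PBS. Stained 30 min at 37 °C in 5 µg/ml propidium iodide, 100 µg/ml RNase and 0.2% Triton X-100, then analysed by flow cytometry.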

SW480 [15] = assay: Induction of apoptosis in human SW480 cells assessed as accumulation of cells at M2 quadrant at 50 nM after 24 hrs by propidium iodide-staining based FACS analysis (reference value: 96.68 %); type: functional; how it was run: as §4
[16] = Solubility of compound in pure water at 25 degC; type: physicochemical
How it was run: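 Measured in pure water at 25 °C.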

A549 [17] = assay: Inhibition of alpha tubulin polymerization in human A549 cells at 50 nM by Hoechst 33258 staining based fluorescent microscopic analysis; type: cell-based; how it was run: as §3
Bos taurus [18] = species on record: Bos taurus; assay: Inhibition of bovine tubulin assessed as induction of microtubule depolymerization at 3 uM preincubated with compound followed by GTP addition by spectrophotometric analysis; how it was run: as §2

O=S(=O)(c1ccc(-c2cnc(C3CC3)o2)cc1)N1CCCOc2ccccc21
IC50 [1]: 40 nM | IC50 [2]: 27 nM | IC50 [3]: 40 nM | IC50 [4]: 36 nM

Nc1ccc2c(c1)OCCCN2S(=O)(=O)c1ccc(-c2cnc(C3CC3)o2)cc1
IC50 [1]: 87 nM | IC50 [2]: 33 nM | IC50 [3]: 100 nM | IC50 [4]: 56 nM

COc1ccc2c(c1)N(S(=O)(=O)c1ccc(-c3cnc(C4CC4)o3)cc1)CCCO2
IC50 [1]: 47 nM | IC50 [2]: 14 nM | IC50 [3]: 49 nM | IC50 [4]: 53 nM

O=S(=O)(c1ccc(-c2cnc(C3CC3)o2)cc1)N1CCOCc2ccccc21
IC50 [1]: 187 nM | IC50 [2]: 137 nM | IC50 [3]: 242 nM | IC50 [4]: 175 nM

CC(=O)O[C@H]1C(=O)[C@@]2(C)[C@H]([C@H](OC(=O)c3ccccc3)[C@]3(O)C[C@H](OC(=O)[C@H](O)[C@@H](NC(=O)c4ccccc4)c4ccccc4)C(C)=C1C3(C)C)[C@]1(OC(C)=O)CO[C@@H]1C[C@@H]2O
Activity (Bos taurus [5]): Active

O=S(=O)(c1ccc(-c2cnc(C3CC3)o2)cc1)N1CCCOc2ccc(F)cc21
IC50 [1]: 24 nM | IC50 [2]: 18 nM | IC50 [3]: 36 nM | IC50 [4]: 15 nM | IC50 [6]: 8 nM | IC50 [7]: 13 nM | IC50 [8]: 7 nM | IC50 [9]: 7 nM | IC50 [10]: 21 nM | IC50 [11]: 20 nM | inhibition (Bos taurus [12]): Active | inhibition (A549 [13]): Active | Activity (SW480 [14]): 7.74% | Activity (SW480 [15]): 92.28% | solubility [16]: 10 µg/mL (≈ 24.1 µM)

COc1cccc2c1C(=O)c1c(O)c3c(c(O)c1C2=O)C[C@@](O)(C(=O)CO)C[C@@H]3O[C@H]1C[C@H](N)[C@H](O)[C@H](C)O1 [DOXORUBICIN]
IC50 [6]: 6 nM | IC50 [7]: 5960 nM | IC50 [8]: 141 nM | IC50 [9]: 1290 nM | IC50 [10]: 140 nM | IC50 [11]: 2940 nM

O=[N+]([O-])c1ccc2c(c1)N(S(=O)(=O)c1ccc(-c3cnc(C4CC4)o3)cc1)CCCO2
IC50 [1]: 133 nM | IC50 [2]: 119 nM | IC50 [3]: 149 nM | IC50 [4]: 53 nM

CN1CCN(S(=O)(=O)c2ccc(-c3cnc(C4CC4)o3)cc2)c2ccccc2C1
IC50 [1]: 256 nM | IC50 [2]: 347 nM | IC50 [3]: 525 nM | IC50 [4]: 199 nM

O=[N+]([O-])c1ccc2c(c1)OCCCN2S(=O)(=O)c1ccc(-c2cnc(C3CC3)o2)cc1
IC50 [1]: 145 nM | IC50 [2]: 72 nM | IC50 [3]: 71 nM | IC50 [4]: 120 nM

O=S(=O)(c1ccc(-c2cnc(C3CC3)o2)cc1)N1CCCc2ccccc21
IC50 [1]: 49 nM | IC50 [2]: 38 nM | IC50 [3]: 29 nM | IC50 [4]: 47 nM

O=S(=O)(c1ccc(-c2cnc(C3CC3)o2)cc1)N1CCSc2ccccc21
IC50 [1]: 45 nM | IC50 [2]: 49 nM | IC50 [3]: 48 nM | IC50 [4]: 39 nM

CC[C@]1(O)C[C@H]2CN(CCc3c([nH]c4ccccc34)[C@@](C(=O)OC)(c3cc4c(cc3OC)N(C=O)[C@H]3[C@@](O)(C(=O)OC)[C@H](OC(C)=O)[C@]5(CC)C=CCN6CC[C@]43[C@@H]65)C2)C1 [VINCRISTINE]
IC50 [6]: 4 nM | IC50 [7]: 926 nM | IC50 [8]: 36 nM | IC50 [9]: 871 nM | IC50 [10]: 29 nM | IC50 [11]: 308 nM | inhibition (A549 [17]): Active

Cc1ccc2c(c1)N(S(=O)(=O)c1ccc(-c3cnc(C4CC4)o3)cc1)CCCO2
IC50 [1]: 29 nM | IC50 [2]: 41 nM | IC50 [3]: 31 nM | IC50 [4]: 34 nM

O=S(=O)(c1ccc(-c2cnc(C3CC3)o2)cc1)N1CCC[S+]([O-])c2ccccc21 (centres undefined)
IC50 [1]: > 1000 nM | IC50 [2]: > 1000 nM | IC50 [3]: > 1000 nM | IC50 [4]: > 1000 nM

O=S(=O)(c1ccc(-c2cnc(C3CC3)o2)cc1)N1CCOc2ccccc21
IC50 [1]: 71 nM | IC50 [2]: 77 nM | IC50 [3]: 58 nM | IC50 [4]: 47 nM

O=S(=O)(c1ccc(-c2cnc(C3CC3)o2)cc1)N1CCCCc2ccccc21
IC50 [1]: 72 nM | IC50 [2]: 39 nM | IC50 [3]: 73 nM | IC50 [4]: 38 nM

O=S(=O)(c1ccc(-c2cnc(C3CC3)o2)cc1)N1CCCOc2cc(F)ccc21
IC50 [1]: 30 nM | IC50 [2]: 42 nM | IC50 [3]: 65 nM | IC50 [4]: 28 nM | IC50 [6]: 14 nM | IC50 [7]: 46 nM | IC50 [8]: 15 nM | IC50 [9]: 12 nM | IC50 [10]: 6 nM | IC50 [11]: 12 nM | inhibition (Bos taurus [12]): Active | inhibition (A549 [13]): Active

COc1ccc2c(c1)OCCCN2S(=O)(=O)c1ccc(-c2cnc(C3CC3)o2)cc1
IC50 [1]: 223 nM | IC50 [2]: 271 nM | IC50 [3]: 229 nM | IC50 [4]: 185 nM

Cc1ccc2c(c1)OCCCN2S(=O)(=O)c1ccc(-c2cnc(C3CC3)o2)cc1
IC50 [1]: 766 nM | IC50 [2]: 241 nM | IC50 [3]: 795 nM | IC50 [4]: 179 nM

COC(=O)Nc1nc2cc(C(=O)c3cccs3)ccc2[nH]1
inhibition (Bos taurus [18]): Active

O=S(=O)(c1ccc(-c2cnc(C3CC3)o2)cc1)N1CCCOc2ccc(Cl)cc21
IC50 [1]: 39 nM | IC50 [2]: 18 nM | IC50 [3]: 28 nM | IC50 [4]: 19 nM

O=S(=O)(c1ccc(-c2cnc(C3CC3)o2)cc1)N1CCCSc2ccccc21
IC50 [1]: 88 nM | IC50 [2]: 34 nM | IC50 [3]: 27 nM | IC50 [4]: 49 nM

O=S1(=O)CCCN(S(=O)(=O)c2ccc(-c3cnc(C4CC4)o3)cc2)c2ccccc21
IC50 [1]: 263 nM | IC50 [2]: 5880 nM | IC50 [3]: 2170 nM | IC50 [4]: 1620 nM

Reference: ChEMBL document CHEMBL3865815, “Synthesis, anti-cancer evaluation of benzenesulfonamide derivatives as potent tubulin-targeting agents” (Eur J Med Chem, 2016)
